pEC50, pKi: −log10 of the molar value.
Columns and labels:
[1] = biological target: T1, 5-hydroxytryptamine receptor 2A (Homo sapiens, UniProt P28223); assay: Displacement of [125I]DOI from human recombinant 5HT2A receptor expressed in HEK293E cells; type: cell-based
How it was run: (§1)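 Radioligand binding with [125I]DOI at the human 5-HT2C or 5-HT2A receptor. Ki is the mean of ≥2 independent 12-point dose-response curves (n ≥4 where SD is given).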

[2] = biological target: T1, 5-hydroxytryptamine receptor 2A; assay: Agonist activity at human recombinant 5HT2A receptor expressed in HEK293E cells by FLIPR assay; type: functional, cell-based
How it was run: (§2)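 Calcium mobilization measured by FLIPR in HEK293E cells expressing human 5-HT2A, 5-HT2B or 5-HT2C receptor. Values are means of ≥2 independent 12-point dose-response curves (n ≥4 where SD is given). mCPP is the positive control.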

[3] = biological target: T2, 5-hydroxytryptamine receptor 2C (Homo sapiens, UniProt P28335); assay: Displacement of [125I]DOI from human recombinant 5HT2C receptor expressed in HEK293E cells; type: cell-based; how it was run: as §1
T2 sequence (P28335 whole entry): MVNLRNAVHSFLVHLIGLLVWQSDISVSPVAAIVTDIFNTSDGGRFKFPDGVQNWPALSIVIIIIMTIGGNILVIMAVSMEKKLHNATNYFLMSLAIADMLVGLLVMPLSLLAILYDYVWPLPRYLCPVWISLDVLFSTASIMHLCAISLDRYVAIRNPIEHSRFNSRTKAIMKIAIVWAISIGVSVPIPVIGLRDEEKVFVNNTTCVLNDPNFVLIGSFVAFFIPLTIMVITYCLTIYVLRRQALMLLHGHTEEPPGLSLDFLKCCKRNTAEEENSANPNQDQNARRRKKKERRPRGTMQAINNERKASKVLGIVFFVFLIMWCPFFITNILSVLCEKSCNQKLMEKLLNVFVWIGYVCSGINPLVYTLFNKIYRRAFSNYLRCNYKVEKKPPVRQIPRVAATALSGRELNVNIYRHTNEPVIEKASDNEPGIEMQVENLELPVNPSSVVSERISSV

[4] = biological target: T2, 5-hydroxytryptamine receptor 2C; assay: Agonist activity at human recombinant 5HT2C receptor expressed in HEK293E cells by FLIPR assay; type: functional, cell-based; how it was run: as §2
[5] = biological target: T3, 5-hydroxytryptamine receptor 2B (Homo sapiens, UniProt P41595); assay: Displacement of [3H]LSD from human recombinant 5HT2B receptor expressed in HEK293E cells
[6] = biological target: T4, 5-hydroxytryptamine receptor 2C (Homo sapiens) (UniProt P28335); assay: Intrinsic activity at human recombinant 5HT2C receptor at 3 uM expressed in HEK293E cells by FLIPR assay relative to control; type: cell-based
T4 sequence (whole entry): T2 sequence (P28335 whole entry)
How it was run: (§3)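 FLIPR calcium mobilization in HEK293E cells expressing the human receptor. Intrinsic activity is expressed relative to activation by 3 µM serotonin, defined as 1.0. Values are means of ≥2 independent 12-point dose-response curves.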

[7] = biological target: T3, 5-hydroxytryptamine receptor 2B; assay: Intrinsic activity at human recombinant 5HT2B receptor expressed in HEK293E cells by FLIPR assay at 3 uM relative to control; type: cell-based; how it was run: as §3
[8] = species: Rattus norvegicus; assay: Antiobesity activity in Sprague-Dawley rat assessed as reduction of food intake after 20 hrs; type: functional, organism-based
[9] = biological target: T1, 5-hydroxytryptamine receptor 2A; assay: Intrinsic activity at human recombinant 5HT2A receptor expressed in HEK293E cells by FLIPR assay at 3 uM relative to control; type: cell-based; how it was run: as §3
[10] = biological target: T3, 5-hydroxytryptamine receptor 2B; assay: Agonist activity at human recombinant 5HT2B receptor expressed in HEK293E cells by FLIPR assay; type: functional, cell-based; how it was run: as §2
[11] = Tmax in Sprague-Dawley rat at 10 mg/kg, po; type: ADME, organism-based; design: dose 10 mg/kg, route oral; details: in vivo
How it was run: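 Male Sprague–Dawley rats were dosed po only at 1 or 10 mpk. Values are means of 2 animals. AUC was collected over 4 h. Plasma and total brain levels were taken at 4 h post dose.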

[12] = AUC in Sprague-Dawley rat at 10 mg/kg, po after 8 hrs; type: ADME, organism-based; design: time < 8 hr, dose 10 mg/kg, route oral; details: plasma
How it was run: (§4)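 Male Sprague–Dawley rats given a single oral dose, 2 animals per value. AUC is taken over 0–8 h. Plasma and total brain levels are measured at 8 h post dose.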

[13] = Plasma concentration in Sprague-Dawley rat at 10 mg/kg, po after 8 hrs; type: ADME, organism-based; design: dose 10 mg/kg, route oral; how it was run: as §4
[14] = test system: Brain; assay: Drug level in Sprague-Dawley rat brain at 10 mg/kg, po after 8 hrs; type: ADME, organism-based; design: dose 10 mg/kg, route oral; details: in vivo; how it was run: as §4
[15] = test system: Rattus norvegicus; assay: Antiobesity activity in Sprague-Dawley rat assessed as reduction of food intake at 10 mg/kg, po after 20 hrs; type: functional; design: scale not given: the % may be the effect or the level left
[16] = test system: Rattus norvegicus; assay: Antiobesity activity in Sprague-Dawley rat assessed as reduction of body weight at 30 mg/kg, po after 4 days; type: functional; design: scale not given: the % may be the effect or the level left
How it was run: (§5)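 Male Sprague–Dawley rats, about 240 g (n = 8), were dosed orally once daily for 4 days with compound or vehicle (14% propylene glycol, 1% tween, 85% water, v/v/v). Body weight, food and water intake were measured daily and compared with vehicle.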

[17] = test system: Rattus norvegicus; assay: Antiobesity activity in Sprague-Dawley rat assessed as reduction of caloric intake at 30 mg/kg, po after 4 days; type: functional; design: scale not given: the % may be the effect or the level left; how it was run: as §5
[18] = test system: Rattus norvegicus; assay: Antiobesity activity in Sprague-Dawley rat assessed as reduction of food intake at 30 mg/kg, po after 20 hrs; type: functional; design: scale not given: the % may be the effect or the level left
How it was run: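 Male Sprague–Dawley rats (n = 6) are dosed orally 60 min before dark-cycle onset. Vehicle is 14% propylene glycol, 1% tween, 85% water (v/v/v). Food pellet consumption over 20 h is compared with vehicle-treated animals as percent reduction. Water intake and locomotor activity are recorded at the same time.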

[19] = biological target: 5-hydroxytryptamine receptor 2B (Rattus norvegicus) (UniProt P30994); assay: Intrinsic activity at 5HT2B receptor in rat fundus at 10 uM relative to control
Sequence of 5-hydroxytryptamine receptor 2B (Rattus norvegicus) (P30994 whole entry, looked up): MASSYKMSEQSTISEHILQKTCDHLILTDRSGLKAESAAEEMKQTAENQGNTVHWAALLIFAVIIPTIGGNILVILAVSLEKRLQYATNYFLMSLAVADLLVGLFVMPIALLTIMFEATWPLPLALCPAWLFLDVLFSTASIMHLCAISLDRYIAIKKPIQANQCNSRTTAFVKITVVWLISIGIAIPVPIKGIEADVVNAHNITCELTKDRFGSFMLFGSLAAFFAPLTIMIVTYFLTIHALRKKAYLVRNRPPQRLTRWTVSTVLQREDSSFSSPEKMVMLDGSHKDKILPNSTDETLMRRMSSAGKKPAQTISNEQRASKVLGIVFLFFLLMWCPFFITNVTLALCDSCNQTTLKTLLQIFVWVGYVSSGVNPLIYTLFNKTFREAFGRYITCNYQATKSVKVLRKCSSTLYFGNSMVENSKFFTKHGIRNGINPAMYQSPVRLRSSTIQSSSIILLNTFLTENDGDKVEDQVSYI

T3 sequence (P41595 whole entry): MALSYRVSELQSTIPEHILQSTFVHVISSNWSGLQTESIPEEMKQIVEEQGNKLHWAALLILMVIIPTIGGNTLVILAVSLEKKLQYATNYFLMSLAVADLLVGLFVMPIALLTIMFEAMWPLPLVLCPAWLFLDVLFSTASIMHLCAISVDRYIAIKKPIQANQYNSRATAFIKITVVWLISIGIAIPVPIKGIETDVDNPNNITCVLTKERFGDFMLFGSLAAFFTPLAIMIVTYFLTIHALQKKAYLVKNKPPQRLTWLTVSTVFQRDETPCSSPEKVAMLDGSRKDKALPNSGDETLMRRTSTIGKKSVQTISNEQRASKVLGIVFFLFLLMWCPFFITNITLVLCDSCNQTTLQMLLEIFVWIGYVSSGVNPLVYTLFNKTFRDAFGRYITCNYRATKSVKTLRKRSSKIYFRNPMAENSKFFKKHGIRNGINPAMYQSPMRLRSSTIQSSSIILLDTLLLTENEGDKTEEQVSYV
T1 sequence (P28223 whole entry): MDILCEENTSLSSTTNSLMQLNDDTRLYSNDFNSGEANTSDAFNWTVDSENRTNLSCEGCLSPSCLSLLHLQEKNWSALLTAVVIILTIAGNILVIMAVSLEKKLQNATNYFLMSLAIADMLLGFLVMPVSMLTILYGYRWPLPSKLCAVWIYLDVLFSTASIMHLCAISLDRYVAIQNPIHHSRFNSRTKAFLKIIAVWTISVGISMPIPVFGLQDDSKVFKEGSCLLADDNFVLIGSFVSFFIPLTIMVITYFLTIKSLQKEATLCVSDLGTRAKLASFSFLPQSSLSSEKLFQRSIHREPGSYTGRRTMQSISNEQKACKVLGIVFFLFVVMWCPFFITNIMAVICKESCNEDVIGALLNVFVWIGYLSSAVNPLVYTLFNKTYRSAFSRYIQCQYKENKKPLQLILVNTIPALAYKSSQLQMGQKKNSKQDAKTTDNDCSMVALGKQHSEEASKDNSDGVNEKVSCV

SMILES | pKi [1] | pEC50 [2] | pKi [3] | pEC50 [4] | pKi [5] | Intrinsic activity [6] | Intrinsic activity [7] | Intrinsic activity [9] | pEC50 [10] | also measured
Cc1ccc2c(c1)N1CCNCCC1NC2=O (stereo in doubt; (-)-3c) [listing 1 of 2 here] | 6.34 | < 5.00 | 7.22 | 7.04 | 7.29 |  |  |  |  | 
Cc1cccc2c1C(=O)NC1CNCCN21 (single isomer, unassigned; (+)) |  |  |  |  |  | 1 | 0 | 0 |  | Activity [8]: Dose-dependent effect
O=C1NC2CCNCCN2c2cccc(Cl)c21 (single isomer, unassigned) | 6.77 | 6.89 | 8.05 | 8.74 | 7.64 | 1 | 0.5 | 0.8 | 7.34 | 
O=C1NC2CNCCCN2c2cccc(Cl)c21 (racemic) | 4.87 |  | 5.81 |  | 6.13 |  |  |  |  | 
Cc1ccc2c(c1)N1CCNCC1NC2=O (single isomer, unassigned) | 6.22 | < 6.00 | 6.32 | 7.47 | 6.55 | 1 | 0 | 0.26 | < 5.00 | 
O=C1NC2CNCCN2c2cccc(Cl)c21 (configuration not stated) | 6.48 | < 5.00 | 6.65 | 7.37 | 7.74 | 0.8 | 0 | 0 | < 5.00 | 
Cc1ccc2c(c1)N1CCNCCC1NC2=O (stereo in doubt; (+)-3c) [listing 1 of 2 here] | 6.44 | 6.02 | 8.19 | 8.18 | 7.39 |  |  |  | < 5.00 | Tmax [11]: 1.5 h; AUC at 8 h [12]: 9.24 µM·h; concentration at 8 h [13]: 714 nM; Drug uptake [14]: 108 nmol/kg; Activity [15]: 18%; Activity [16]: 2.7%; Activity [17]: 19%; Activity [18]: 25%
Cc1ccc2c(c1)N1CCNCCC1NC2=O (stereo in doubt; (-)-3c) [listing 2 of 2 here] |  |  |  |  |  | 0.66 |  | 0.11 |  | 
O=C1NC2CNCCN2c2c(Cl)cccc21 (configuration not stated) | < 5.00 |  | < 5.00 | < 5.00 | < 5.00 | 0 |  |  |  | 
Cc1cccc2c1C(=O)NC1CNCCN21 (stereo in doubt; (-)-2a) [listing 1 of 2 here] |  |  |  |  |  | 0.9 |  |  |  | 
Cc1ccc2c(c1)N1CCNCCC1NC2=O (stereo in doubt; (+)-3c) [listing 2 of 2 here] |  |  |  |  |  | 1.1 | 0 | 0.28 |  | 
O=C1NC2CNCCN2c2ccccc21 (single isomer, unassigned) | 5.70 |  | 5.71 | 6.86 | 6.86 | 0.96 |  |  |  | 
O=C1NC2CNCCN2c2ccc(Cl)cc21 (single isomer, unassigned) | 6.40 |  | 6.12 | 6.96 | 7.14 | 0.97 |  |  |  | 
Clc1cccc(N2CCNCC2)c1 |  |  |  |  |  | 1 | 0.4 | 0.3 |  | 
Cc1cccc2c1N1CCNCC1NC2=O (configuration not stated) | < 5.00 | < 5.00 | 5.21 | 5.38 | 5.62 | 0.4 |  | 0 |  | 
O=C1NC2CNCCN2c2cccc(C(F)(F)F)c21 (single isomer, unassigned) | 6.74 |  | 6.82 | 7.04 | 7.89 | 0.93 |  |  | < 5.00 | 
Cc1ccc2c(c1)C(=O)NC1CNCCN21 (single isomer, unassigned) | 5.91 | < 6.15 | 6.00 | 6.88 | 7.21 | 1 | 0 | 0.34 | < 5.00 | 
Cc1cccc2c1C(=O)NC1CCNCCN21 (configuration not stated) | 6.85 | 7.15 | 8.54 | 8.70 | 8.00 | 1 | 0.44 | 1 | 7.21 | Intrinsic activity [19]: 0.2
O=C1NC2CCNCCN2c2ccccc21 (single isomer, unassigned) | 6.57 | 6.61 | 7.31 | 7.80 | 7.17 | 0.8 | 0.6 | 1 | 7.00 | 
Cc1cccc2c1C(=O)NC1CNCCN21 (stereo in doubt; (-)-2a) [listing 2 of 2 here] | 5.35 |  | 5.68 | 6.00 | 6.69 |  |  |  |  | 
